Laboratory results as given in ChEMBL document CHEMBL3286128 (J Med Chem, 2014).

Legend:
[1] = molecular target: T1, Human immunodeficiency virus type 1 integrase (Human immunodeficiency virus 1, UniProt Q7ZJM1)
[2] = molecular target: T1, Human immunodeficiency virus type 1 integrase; experiment: Inhibition of strand transfer activity of HIV-1 integrase using [gamma-32P]-labeled DNA as substrate
Method in brief: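 Gel-based assay with radiolabelled oligonucleotide substrate and Mg2+ cofactor, measuring strand transfer by recombinant HIV-1 integrase. IC50 determined.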

[3] = test system: Human immunodeficiency virus 1; experiment: Antiviral activity against HIV-1 harboring wild type integrase infected in human HOS cells pretreated with compound for 3 hrs by single-round HIV-1 infectivity assay; assay type: functional, organism-based; details: Human immunodeficiency virus 1, HOS
[4] = test system: Human immunodeficiency virus 1; experiment: Ratio of EC50 for raltegravir-resistant HIV-1 harboring integrase Y143R mutant infected in human HOS cells to EC50 for HIV-1 harboring integrase wild type integrase infected in human HOS cells; assay type: functional
HOS = experiment: Cytotoxicity against human HOS cells assessed as ATP level by luciferase reporter assay; assay type: cell-based
Method in brief: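 HOS cells were exposed to compound and viability was read as ATP level by luciferase reporter. […] SI is CC50 divided by WT-vector EC50.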

[5] = Selectivity index, ratio of CC50 for human HOS cells to EC50 for HIV-1 harboring wild type integrase infected in human HOS cells; assay type: toxicity, cell-based; details: read-out: Ratio CC50/EC50
Method in brief: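 HOS cells were exposed to compound and viability was read as ATP level by luciferase reporter. SI is CC50 divided by WT-vector EC50.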

[6] = Retention time of the compound by HPLC analysis; assay type: physicochemical
Method in brief: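 Preparative HPLC run as a linear gradient of solvent B over 30 min, starting at 30% B and ending at 70% or 80% B depending on the compound. Retention time was taken at elution.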

[7] = test system: Human immunodeficiency virus 1; experiment: Antiviral activity against raltegravir-resistant HIV-1 harboring integrase Y143R mutant infected in human HOS cells pretreated with compound for 3 hrs by single-round HIV-1 infectivity assay; assay type: functional, organism-based; details: Human immunodeficiency virus 1, HOS
[8] = test system: Human immunodeficiency virus 1; experiment: Antiviral activity against raltegravir-resistant HIV-1 harboring integrase N155H mutant infected in human HOS cells pretreated with compound for 3 hrs by single-round HIV-1 infectivity assay; assay type: functional, organism-based; details: Human immunodeficiency virus 1, HOS
[9] = test system: Human immunodeficiency virus 1; experiment: Antiviral activity against raltegravir-resistant HIV-1 harboring integrase G140S/Q148H double mutant infected in human HOS cells pretreated with compound for 3 hrs by single-round HIV-1 infectivity assay; assay type: functional, organism-based; details: Human immunodeficiency virus 1, HOS
[10] = test system: Human immunodeficiency virus 1; experiment: Ratio of EC50 for raltegravir-resistant HIV-1 harboring integrase N155H mutant infected in human HOS cells to EC50 for HIV-1 harboring integrase wild type integrase infected in human HOS cells; assay type: functional
[11] = test system: Human immunodeficiency virus 1; experiment: Ratio of EC50 for raltegravir-resistant HIV-1 harboring integrase G140S/Q148H double mutant infected in human HOS cells to EC50 for HIV-1 harboring integrase wild type integrase infected in human HOS cells; assay type: functional
[12] = test system: Human immunodeficiency virus 1; experiment: Antiviral activity against INSTI-resistant HIV-1 harboring integrase R263K mutant infected in human HOS cells pretreated with compound for 3 hrs by single-round HIV-1 infectivity assay; assay type: functional, organism-based; details: Human immunodeficiency virus 1, HOS
Method in brief: (§1)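 VSV-g-pseudotyped single-round HIV-1 luciferase vector (WT or mutant IN) made in 293T cells by calcium phosphate transfection, supernatant harvested at 48 h. HOS cells were seeded the day before, then pretreated with compound, 11 serial dilutions from 10 μM to 0.0005 μM, at 37 °C for 3 h. Virus was added and cells kept 48 h at 37 °C. Luciferase was read and normalised to infectivity without compound.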

[13] = test system: Human immunodeficiency virus 1; experiment: Antiviral activity against INSTI-resistant HIV-1 harboring integrase G118R mutant infected in human HOS cells pretreated with compound for 3 hrs by single-round HIV-1 infectivity assay; assay type: functional, organism-based; details: Human immunodeficiency virus 1, HOS
Method in brief: as §1

T1 sequence (Q7ZJM1 whole entry): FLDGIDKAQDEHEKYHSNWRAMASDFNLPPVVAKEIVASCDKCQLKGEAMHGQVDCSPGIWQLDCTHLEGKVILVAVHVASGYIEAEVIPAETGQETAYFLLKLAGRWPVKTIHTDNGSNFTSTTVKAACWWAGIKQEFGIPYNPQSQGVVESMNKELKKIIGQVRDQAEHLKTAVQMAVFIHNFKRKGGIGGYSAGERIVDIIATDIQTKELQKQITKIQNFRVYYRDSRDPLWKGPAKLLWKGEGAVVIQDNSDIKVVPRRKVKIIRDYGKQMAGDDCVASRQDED

Row | Compound | IC50 [1] [nM] | IC50 [2] [nM] | EC50 [3] [nM] | Ratio EC50 [4] | CC50 (HOS) [nM] | selectivity ratio [5] | Retention_time [6] [min] | EC50 [7] [nM] | EC50 [8] [nM] | EC50 [9] [nM] | Ratio EC50 [10] | Ratio EC50 [11] | EC50 [12] [nM] | EC50 [13] [nM]
1 | N#Cc1ccc(-c2ccc(Nc3c(C(=O)NCc4ccc(F)cc4F)c(=O)n(O)c4ncccc34)cc2)cc1 | 70000 | 130 | 123 | 3 | > 250000 | > 2030 | 22.3 |  |  |  |  |  |  | 
2 | O=C(NCc1ccc(F)cc1F)c1c(N2CCOCC2)c2cccnc2n(O)c1=O | 77000 | 79 | 1200 | 1.5 | 8400 | 7 | 20.5 | 1800 | 3730 | 6920 | 3 | 6 |  | 
3 | C[C@@H]1CCO[C@H]2Cn3cc(C(=O)NCc4ccc(F)cc4F)c(=O)c(O)c3C(=O)N12 [DOLUTEGRAVIR] |  |  | 1.6 |  |  |  |  | 4.3 | 3.6 | 5.8 |  |  | 11 | 13
4 | COC(=O)[C@@H](CO)Nc1c(C(=O)NCc2ccc(F)cc2F)c(=O)n(O)c2ncccc12 | 4400 | 13 | 14.2 |  |  |  | 20.5 |  |  |  |  |  |  | 
5 | CCCCCNc1c(C(=O)NCc2ccc(F)cc2F)c(=O)n(O)c2ncccc12 | 8200 | 24 | 7.4 |  | 94000 |  | 23.7 |  |  |  |  |  |  | 
6 | O=C(NCc1ccc(F)cc1F)c1c(Nc2ccc(-c3ccccc3)cc2)c2cccnc2n(O)c1=O | 52000 | 340 | 372 | 1 | > 250000 | > 672 | 22.8 |  |  |  |  |  |  | 
7 | Nc1ccc(-c2ccc(Nc3c(C(=O)NCc4ccc(F)cc4F)c(=O)n(O)c4ncccc34)cc2)cc1 | 80000 | 130 | 6.3 | 16 | > 250000 | > 39700 | 15.6 |  |  |  |  |  |  | 
8 | CNc1c(C(=O)NCc2ccc(F)cc2F)c(=O)n(O)c2ncccc12 | 3700 | 27 | 3.1 |  | > 250000 |  | 26.4 |  |  |  |  |  |  | 
9 | O=C(NCc1ccc(F)cc1F)c1c(Nc2ccccc2)c2cccnc2n(O)c1=O | 6900 | 18 | 14 |  | > 250000 |  | 20.2 |  |  |  |  |  |  | 
10 | NCCNc1c(C(=O)NCc2ccc(F)cc2F)c(=O)n(O)c2ncccc12 | 4500 | 39 | 35 |  | 9600 |  | 25.9 |  |  |  |  |  |  | 
11 | COC(=O)[C@H](CO)Nc1c(C(=O)NCc2ccc(F)cc2F)c(=O)n(O)c2ncccc12 | 5800 | 8.4 | 9.7 |  | > 250000 |  | 15.9 |  |  |  |  |  |  | 
12 | COC(=O)[C@H](Nc1c(C(=O)NCc2ccc(F)cc2F)c(=O)n(O)c2ncccc12)c1ccccc1 |  |  | 7.4 |  |  |  | 26.3 |  | 22 |  |  |  |  | 
13 | O=C(NCc1ccc(F)cc1F)c1c(NCCc2ccccc2)c2cccnc2n(O)c1=O | 8000 | 50 | 14 |  | > 250000 |  | 22 |  |  |  |  |  |  | 
14 | CCOC(=O)[C@@H]1CCCN1c1c(C(=O)NCc2ccc(F)cc2F)c(=O)n(O)c2ncccc12 | 86000 | 310 | 590 | 3 | 18000 | 31 | 12.5 | 1660 |  |  |  |  |  | 
15 | COC(=O)[C@@H](Nc1c(C(=O)NCc2ccc(F)cc2F)c(=O)n(O)c2ncccc12)c1ccccc1 |  |  |  |  | > 250000 |  | 22.6 |  |  |  |  |  |  | 
16 | COC(=O)[C@H](C)Nc1c(C(=O)NCc2ccc(F)cc2F)c(=O)n(O)c2ncccc12 |  |  | 4.2 |  |  |  | 26.4 |  |  |  |  |  |  | 
17 | CC(C)Nc1c(C(=O)NCc2ccc(F)cc2F)c(=O)n(O)c2ncccc12 | 1800 | 16 | 7.2 |  | > 250000 |  | 17 |  |  |  |  |  |  | 
18 | O=C(NCc1ccc(F)cc1F)c1c(NC2CCCCCC2)c2cccnc2n(O)c1=O | 13000 | 460 | 12 | 0.55 | 68000 | 5670 | 25.8 | 6.6 | 14 | 35 | 1 | 3 |  | 
19 | CN(C)c1c(C(=O)NCc2ccc(F)cc2F)c(=O)n(O)c2ncccc12 | 21000 | 87 | 268 | 1 | 13000 | 49 | 21.6 | 273 | 2300 | 6800 | 9 | 25 |  | 
20 | O=C(NCc1ccc(F)cc1F)c1c(Nc2ccc3c(c2)Cc2ccccc2-3)c2cccnc2n(O)c1=O | 46000 | 840 | 171 | 3 | > 250000 | > 1460 | 21.3 |  |  |  |  |  |  | 
21 | O=C(NCc1ccc(F)cc1F)c1c(NCCCCc2ccccc2)c2cccnc2n(O)c1=O | 12000 | 280 | 50 | 0.8 | 102000 | 2040 | 26.7 | 40 | 116 | 243 | 2 | 5 |  | 
22 | COC(=O)[C@@H](C)Nc1c(C(=O)NCc2ccc(F)cc2F)c(=O)n(O)c2ncccc12 |  |  | 11.3 |  | > 250000 |  | 26.4 | 8.1 |  | 89 |  |  |  | 
